Measurements reported in ChEMBL document CHEMBL4052618, “Design, synthesis, SAR discussion, in vitro and in vivo evaluation of novel selective EGFR modulator to inhibit L858R/T790M double mutants” (Eur J Med Chem, 2017).

Assays:
[1] = Half life in rat hepatocytes; assay type: ADME, cell-based, Hepatocyte
[2] = molecular target: Tyrosine-protein kinase JAK2 (Homo sapiens) (UniProt O60674); experiment: Inhibition of JAK2 (unknown origin) at 1 uM relative to control
[3] = Half life in monkey liver microsomes; assay type: ADME, Macaca mulatta, microsome; conditions: rhesus monkey
[4] = Cmax in Sprague-Dawley rat at 10 mg/kg, po administered via gavage after 24 hrs by LC-MS/MS analysis; assay type: ADME, organism-based; design: dose 10 mg/kg, route oral; conditions: in vivo
Procedure, shortened: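 Male Sprague-Dawley rats (200-240 g) received 1 mg/kg by tail-vein injection in 2% DMSO, 20% PEG400 and 78% buffered saline, or 10 mg/kg by oral gavage in 0.5% methylcellulose. Orbital sinus blood was drawn into heparinized tubes at 2, 5, 15 and 30 min and at 1, 2, 4, 8, 12 and 24 h, then centrifuged. Plasma was measured by LC/MS/MS in SRM mode, with non-compartmental analysis.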

[5] = molecular target: ALK tyrosine kinase receptor (Homo sapiens) (UniProt Q9UM73); experiment: Inhibition of ALK (unknown origin) at 1 uM relative to control
[6] = molecular target: Inhibitor of nuclear factor kappa-B kinase subunit alpha (Homo sapiens) (UniProt O15111); experiment: Inhibition of CHUK (unknown origin) at 1 uM relative to control
[7] = molecular target: Mitogen-activated protein kinase 1 (Homo sapiens) (UniProt P28482); experiment: Inhibition of MAPK1 (unknown origin) at 1 uM relative to control
[8] = molecular target: Tyrosine-protein kinase BTK (Homo sapiens) (UniProt Q06187); experiment: Inhibition of BTK (unknown origin) at 1 uM relative to control
[9] = AUC (0 to infinity) in Sprague-Dawley rat at 10 mg/kg, po administered via gavage by LC-MS/MS analysis; assay type: ADME, organism-based; design: dose 10 mg/kg, route oral, time infinity; conditions: in vivo
[10] = molecular target: Tyrosine-protein kinase Yes (Homo sapiens) (UniProt P07947); experiment: Inhibition of YES1 (unknown origin) at 1 uM relative to control
[11] = molecular target: Vascular endothelial growth factor receptor 2 (Homo sapiens) (UniProt P35968); experiment: Inhibition of KDR (unknown origin) at 1 uM relative to control
[12] = molecular target: Leucine-rich repeat serine/threonine-protein kinase 2 (Homo sapiens) (UniProt Q5S007); experiment: Inhibition of LRRK2 (unknown origin) at 1 uM relative to control
[13] = molecular target: Protein kinase C gamma type (Homo sapiens) (UniProt P05129); experiment: Inhibition of PRKCG (unknown origin) at 1 uM relative to control
[14] = molecular target: Insulin receptor-related protein (Homo sapiens) (UniProt P14616); experiment: Inhibition of INSRR (unknown origin) at 1 uM relative to control
[15] = molecular target: Serine/threonine-protein kinase Chk2 (Homo sapiens) (UniProt O96017); experiment: Inhibition of CHEK2 (CHK2) (unknown origin) at 1 uM relative to control
[16] = molecular target: Serine/threonine-protein kinase B-raf (Homo sapiens) (UniProt P15056); experiment: Inhibition of BRAF (unknown origin) at 1 uM relative to control
[17] = molecular target: Non-receptor tyrosine-protein kinase TYK2 (Homo sapiens) (UniProt P29597); experiment: Inhibition of TYK2 (unknown origin) at 1 uM relative to control
[18] = Half life in mouse liver microsomes; assay type: ADME, microsome
[19] = molecular target: Platelet-derived growth factor receptor alpha (Homo sapiens) (UniProt P16234); experiment: Inhibition of PDGFRA (unknown origin) at 1 uM relative to control
[20] = test system: NCI-H1975; experiment: In vivo anti tumor activity against human NCI-H1975 cells xenografted in nude C.B-17 SCID mouse model assessed as relative tumor volume at 10 mg/kg, ig for 18 days measured twice a week relative to control; assay type: functional
Procedure, shortened: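 C.B-17 SCID mice received s.c. inoculation of 5 × 10^6 H1975 cells. At 100-150 mm3 they were randomized (n = 9 per group) and dosed intragastrically once daily for 18 days, with PBS as the control. Tumors were measured by caliper twice weekly, with V = length × width²/2. RTV = V/V0, and T/C% = treated mean RTV / control mean RTV × 100.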

[21] = molecular target: Tyrosine-protein kinase Fyn (Homo sapiens) (UniProt P06241); experiment: Inhibition of FYN (unknown origin) at 1 uM relative to control
[22] = Intrinsic clearance in human hepatocytes assessed per million cells; assay type: ADME, cell-based, Hepatocyte
[23] = test system: NCI-H1975; experiment: In vivo anti tumor activity against human NCI-H1975 cells xenografted in nude C.B-17 SCID mouse model assessed as tumor volume at 20 mg/kg, ig for 18 days measured twice a week (reference value: 948.05 mm3); assay type: functional
[24] = molecular target: Protein kinase C alpha type (Homo sapiens) (UniProt P17252); experiment: Inhibition of PRKCA (unknown origin) at 1 uM relative to control
[25] = molecular target: Dual specificity protein kinase CLK1 (Homo sapiens) (UniProt P49759); experiment: Inhibition of CLK1 (unknown origin) at 1 uM relative to control
[26] = molecular target: MAP kinase-interacting serine/threonine-protein kinase 2 (Homo sapiens) (UniProt Q9HBH9); experiment: Inhibition of MKNK2 (unknown origin) at 1 uM relative to control
[27] = Intrinsic clearance in rat hepatocytes assessed per million cells; assay type: ADME, cell-based, Hepatocyte
[28] = molecular target: RAC-beta serine/threonine-protein kinase (Homo sapiens) (UniProt P31751); experiment: Inhibition of AKT2 (unknown origin) at 1 uM relative to control
[29] = molecular target: Proto-oncogene tyrosine-protein kinase Src (Homo sapiens) (UniProt P12931); experiment: Inhibition of SRC (unknown origin) at 1 uM relative to control
[30] = molecular target: Receptor tyrosine-protein kinase erbB-2 (Homo sapiens) (UniProt P04626); experiment: Inhibition of ERBB2 (HER2) (unknown origin) at 1 uM relative to control
[31] = Half life in Sprague-Dawley rat at 1 mg/kg, iv by LC-MS/MS analysis; assay type: ADME, organism-based; conditions: in vivo
Procedure, shortened: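 Male Sprague-Dawley rats (200-240 g) were dosed either by tail vein at 1 mg/kg in 2% DMSO/20% PEG400/78% buffered saline or by oral gavage at 10 mg/kg in 0.5% methylcellulose. Blood was drawn by orbital sinus puncture at 2 min to 24 h into heparin, and plasma was analysed by LC/MS/MS in SRM mode. Parameters came from non-compartmental analysis.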

[32] = Intrinsic clearance in rat liver microsomes; assay type: ADME, microsome; conditions: read-out: CLH
[33] = molecular target: Protein kinase C beta type (Homo sapiens) (UniProt P05771); experiment: Inhibition of PRKCB1 (unknown origin) at 1 uM relative to control
[34] = molecular target: Tyrosine-protein kinase Tec (Homo sapiens) (UniProt P42680); experiment: Inhibition of TEC (unknown origin) at 1 uM relative to control
[35] = molecular target: Tyrosine-protein kinase ITK/TSK (Homo sapiens) (UniProt Q08881); experiment: Inhibition of ITK (unknown origin) at 1 uM relative to control
[36] = test system: RAF proto-oncogene serine/threonine-protein kinase (Homo sapiens), P04049 [Y340D,Y341D]; experiment: Inhibition of RAF1 Y340D/Y341D double mutant (unknown origin) at 1 uM relative to control

Chain of Tyrosine-protein kinase ITK/TSK (Homo sapiens) (Q08881 whole entry): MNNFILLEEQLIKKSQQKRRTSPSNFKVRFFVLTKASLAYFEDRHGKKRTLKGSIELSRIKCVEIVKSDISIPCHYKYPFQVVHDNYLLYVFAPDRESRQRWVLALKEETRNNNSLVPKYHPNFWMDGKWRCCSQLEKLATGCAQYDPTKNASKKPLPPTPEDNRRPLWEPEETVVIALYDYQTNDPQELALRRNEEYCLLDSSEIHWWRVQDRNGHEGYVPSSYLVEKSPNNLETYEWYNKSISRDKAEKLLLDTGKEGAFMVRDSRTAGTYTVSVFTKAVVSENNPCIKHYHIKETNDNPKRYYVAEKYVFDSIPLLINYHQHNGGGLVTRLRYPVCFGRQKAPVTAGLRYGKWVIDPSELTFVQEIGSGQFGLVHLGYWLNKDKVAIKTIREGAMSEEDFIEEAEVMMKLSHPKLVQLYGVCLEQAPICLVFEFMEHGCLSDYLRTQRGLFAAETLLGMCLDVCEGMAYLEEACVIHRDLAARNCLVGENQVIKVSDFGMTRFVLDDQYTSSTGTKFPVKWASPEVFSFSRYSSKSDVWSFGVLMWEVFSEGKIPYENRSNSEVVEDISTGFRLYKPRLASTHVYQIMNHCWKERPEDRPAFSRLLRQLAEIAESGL
Chain of Receptor tyrosine-protein kinase erbB-2 (Homo sapiens) (P04626 whole entry): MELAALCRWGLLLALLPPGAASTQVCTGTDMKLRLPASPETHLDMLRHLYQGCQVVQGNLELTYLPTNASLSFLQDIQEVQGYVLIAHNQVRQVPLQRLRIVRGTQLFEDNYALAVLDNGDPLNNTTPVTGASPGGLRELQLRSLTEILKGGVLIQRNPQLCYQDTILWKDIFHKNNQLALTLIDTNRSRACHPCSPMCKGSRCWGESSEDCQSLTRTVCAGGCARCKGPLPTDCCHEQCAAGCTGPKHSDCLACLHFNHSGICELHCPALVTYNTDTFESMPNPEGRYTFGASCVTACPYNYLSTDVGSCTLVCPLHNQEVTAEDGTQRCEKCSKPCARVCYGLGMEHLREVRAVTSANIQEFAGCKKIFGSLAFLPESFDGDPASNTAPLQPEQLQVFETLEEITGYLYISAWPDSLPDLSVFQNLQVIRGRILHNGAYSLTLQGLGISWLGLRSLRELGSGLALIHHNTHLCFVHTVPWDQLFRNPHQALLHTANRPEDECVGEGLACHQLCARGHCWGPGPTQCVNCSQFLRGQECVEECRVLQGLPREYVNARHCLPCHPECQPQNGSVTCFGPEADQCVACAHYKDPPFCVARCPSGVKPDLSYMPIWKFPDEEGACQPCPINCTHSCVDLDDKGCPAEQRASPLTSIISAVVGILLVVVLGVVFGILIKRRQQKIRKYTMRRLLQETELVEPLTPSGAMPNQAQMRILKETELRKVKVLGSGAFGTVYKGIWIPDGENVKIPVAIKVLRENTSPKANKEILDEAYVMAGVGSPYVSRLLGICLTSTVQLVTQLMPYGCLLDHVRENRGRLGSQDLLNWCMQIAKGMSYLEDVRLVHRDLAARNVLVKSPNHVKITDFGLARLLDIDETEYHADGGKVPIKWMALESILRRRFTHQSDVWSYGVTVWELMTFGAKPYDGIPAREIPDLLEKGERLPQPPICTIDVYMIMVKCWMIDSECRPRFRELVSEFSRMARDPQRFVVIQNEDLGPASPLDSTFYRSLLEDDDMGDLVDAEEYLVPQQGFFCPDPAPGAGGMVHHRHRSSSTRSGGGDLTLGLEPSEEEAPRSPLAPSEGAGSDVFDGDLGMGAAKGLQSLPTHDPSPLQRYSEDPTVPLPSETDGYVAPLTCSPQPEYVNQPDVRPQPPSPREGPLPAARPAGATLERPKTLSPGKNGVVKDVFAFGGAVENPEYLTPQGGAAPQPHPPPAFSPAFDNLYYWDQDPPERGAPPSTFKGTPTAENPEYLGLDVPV
Chain of Protein kinase C beta type (Homo sapiens) (P05771 2-671 limits assumed): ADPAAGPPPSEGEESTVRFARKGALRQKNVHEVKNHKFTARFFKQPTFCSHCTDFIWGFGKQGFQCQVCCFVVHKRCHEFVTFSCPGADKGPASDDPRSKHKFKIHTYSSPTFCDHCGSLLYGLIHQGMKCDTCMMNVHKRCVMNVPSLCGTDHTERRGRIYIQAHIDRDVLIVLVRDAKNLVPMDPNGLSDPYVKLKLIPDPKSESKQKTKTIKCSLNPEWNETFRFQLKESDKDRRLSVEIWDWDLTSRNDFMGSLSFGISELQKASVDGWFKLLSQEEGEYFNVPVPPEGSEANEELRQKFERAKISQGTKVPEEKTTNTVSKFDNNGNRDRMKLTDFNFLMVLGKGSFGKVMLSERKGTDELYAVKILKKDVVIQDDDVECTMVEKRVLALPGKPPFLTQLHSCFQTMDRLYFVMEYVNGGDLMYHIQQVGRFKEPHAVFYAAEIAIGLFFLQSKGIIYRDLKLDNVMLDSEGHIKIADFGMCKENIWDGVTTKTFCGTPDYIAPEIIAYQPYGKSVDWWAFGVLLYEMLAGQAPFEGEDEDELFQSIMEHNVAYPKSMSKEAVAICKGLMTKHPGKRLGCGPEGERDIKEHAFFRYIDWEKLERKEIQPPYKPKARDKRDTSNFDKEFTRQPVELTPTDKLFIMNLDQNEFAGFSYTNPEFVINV
Chain of Mitogen-activated protein kinase 1 (Homo sapiens) (P28482 whole entry): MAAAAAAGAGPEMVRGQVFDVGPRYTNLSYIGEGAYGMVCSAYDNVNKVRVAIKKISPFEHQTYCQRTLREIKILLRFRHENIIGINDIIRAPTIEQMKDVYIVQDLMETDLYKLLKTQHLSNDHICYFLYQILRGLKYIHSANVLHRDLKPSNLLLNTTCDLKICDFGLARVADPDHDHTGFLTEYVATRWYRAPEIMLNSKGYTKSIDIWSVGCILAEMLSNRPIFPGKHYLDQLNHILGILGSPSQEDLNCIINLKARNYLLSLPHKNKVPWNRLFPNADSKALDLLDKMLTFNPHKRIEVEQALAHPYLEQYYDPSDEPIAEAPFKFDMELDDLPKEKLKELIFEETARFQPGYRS
Chain of Proto-oncogene tyrosine-protein kinase Src (Homo sapiens) (P12931 2-536 limits assumed): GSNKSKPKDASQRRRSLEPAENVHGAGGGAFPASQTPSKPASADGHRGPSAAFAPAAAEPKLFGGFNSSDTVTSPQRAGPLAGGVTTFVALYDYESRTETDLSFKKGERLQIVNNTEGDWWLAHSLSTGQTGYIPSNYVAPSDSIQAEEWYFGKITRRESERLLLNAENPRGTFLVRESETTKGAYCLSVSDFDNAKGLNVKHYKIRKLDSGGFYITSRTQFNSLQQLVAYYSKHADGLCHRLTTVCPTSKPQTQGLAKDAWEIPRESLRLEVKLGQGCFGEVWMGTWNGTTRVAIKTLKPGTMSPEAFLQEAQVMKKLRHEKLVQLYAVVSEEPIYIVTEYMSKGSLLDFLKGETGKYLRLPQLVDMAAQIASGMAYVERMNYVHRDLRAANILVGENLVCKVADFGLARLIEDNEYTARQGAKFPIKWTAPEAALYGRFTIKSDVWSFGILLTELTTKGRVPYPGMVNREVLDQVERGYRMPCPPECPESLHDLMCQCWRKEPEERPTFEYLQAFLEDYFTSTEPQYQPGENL
Chain of Insulin receptor-related protein (Homo sapiens) (P14616 27-742 limits assumed): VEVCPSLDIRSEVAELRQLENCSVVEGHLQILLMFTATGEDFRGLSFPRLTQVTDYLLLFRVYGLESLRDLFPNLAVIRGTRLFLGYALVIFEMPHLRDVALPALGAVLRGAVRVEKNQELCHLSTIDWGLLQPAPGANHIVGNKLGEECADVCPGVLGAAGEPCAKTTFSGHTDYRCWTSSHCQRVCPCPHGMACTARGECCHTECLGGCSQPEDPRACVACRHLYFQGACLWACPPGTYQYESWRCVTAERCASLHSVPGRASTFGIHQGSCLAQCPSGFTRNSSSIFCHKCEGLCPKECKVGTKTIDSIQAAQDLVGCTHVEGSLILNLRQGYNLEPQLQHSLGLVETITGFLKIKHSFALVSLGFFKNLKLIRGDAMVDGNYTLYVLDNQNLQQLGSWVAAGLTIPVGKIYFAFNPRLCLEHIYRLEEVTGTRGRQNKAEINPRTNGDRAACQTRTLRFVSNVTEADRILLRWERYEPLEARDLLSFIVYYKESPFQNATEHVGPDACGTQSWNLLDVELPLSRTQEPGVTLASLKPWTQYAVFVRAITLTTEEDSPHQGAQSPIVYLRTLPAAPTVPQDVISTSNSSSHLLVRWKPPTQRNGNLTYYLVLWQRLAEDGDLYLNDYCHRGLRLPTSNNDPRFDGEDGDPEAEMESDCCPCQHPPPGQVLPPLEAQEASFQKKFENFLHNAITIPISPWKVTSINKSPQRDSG
Chain of Insulin receptor-related protein (Homo sapiens) (P14616 747-1297 limits assumed): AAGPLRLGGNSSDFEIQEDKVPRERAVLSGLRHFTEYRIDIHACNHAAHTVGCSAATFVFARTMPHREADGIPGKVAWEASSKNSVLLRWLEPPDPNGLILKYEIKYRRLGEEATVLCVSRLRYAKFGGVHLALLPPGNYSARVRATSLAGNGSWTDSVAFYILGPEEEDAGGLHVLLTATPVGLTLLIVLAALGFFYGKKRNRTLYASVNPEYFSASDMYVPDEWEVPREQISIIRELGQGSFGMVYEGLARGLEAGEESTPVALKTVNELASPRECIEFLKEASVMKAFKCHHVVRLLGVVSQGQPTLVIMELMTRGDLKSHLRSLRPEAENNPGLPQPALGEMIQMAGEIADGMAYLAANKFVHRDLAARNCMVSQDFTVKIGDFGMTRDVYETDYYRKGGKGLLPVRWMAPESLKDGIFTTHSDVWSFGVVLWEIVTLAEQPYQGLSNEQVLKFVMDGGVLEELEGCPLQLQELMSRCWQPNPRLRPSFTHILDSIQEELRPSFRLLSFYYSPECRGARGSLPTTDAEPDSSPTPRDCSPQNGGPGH

SMILES: C=CC(=O)Nc1cc(Nc2nccc(-c3cn4c5c(cccc35)CCC4)n2)c(OC)cc1N(C)CCN(C)C
- half-life [1]: 33 min
- inhibition [2]: -6%
- half-life [3]: 28.9 min
- Cmax [4]: 111 ng/mL
- inhibition [5]: 84%
- inhibition [6]: 14%
- inhibition [7]: -3%
- inhibition [8]: 48%
- AUC(0-inf) [9]: 1020 ng·h/mL
- inhibition [10]: 10%
- inhibition [11]: 37%
- inhibition [12]: 90%
- inhibition [13]: -2%
- inhibition [14]: 39%
- inhibition [15]: -2%
- inhibition [16]: 20%
- inhibition [17]: 14%
- half-life [18]: 11.9 min
- inhibition [19]: 13%
- T/C [20]: 25.7%
- inhibition [21]: 7%
- CLH [22]: 5 µL/min/10^6 cells
- Activity [23]: 113.52 mm3
- inhibition [24]: 1%
- inhibition [25]: 20%
- inhibition [26]: 117%
- CLH [27]: 21 µL/min/10^6 cells
- inhibition [28]: 1%
- inhibition [29]: 16%
- inhibition [30]: 87%
- half-life [31]: 270 min
- CLint scaled [32]: 54 mL/min/kg
- inhibition [33]: 2%
- inhibition [34]: 52%
- inhibition [35]: 66%
- inhibition [36]: 8%
